Assay results reported in ChEMBL document CHEMBL1146247, “Identification and characterization of 3-substituted pyrazolyl esters as alternate substrates for cathepsin B: the confounding effects of DTT and cysteine in biological assays” (Bioorg Med Chem Lett, 2007).

Columns and labels:
Cathepsin B [1] = molecular target: T1, Cathepsin B (Homo sapiens, UniProt P07858); test: Inhibition of human liver cathepsin B pre-incubated for 17 hrs in assay buffer with DTT
Procedure, shortened: (§1)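 Compound held 2, 17 or 24 h in assay buffer (phosphate pH 6.8, with DTT) before testing. It was then incubated with 0.1 nM cathepsin B in 100 mM buffer with 2 mM DTT, 1 mM EDTA and 15 µM Z-Arg-Arg-AMC for 1 h at room temperature. Read-out was AMC fluorescence (ex 355/em 460). IC50 came from 16 2-fold dilutions.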

Cathepsin B [2] = molecular target: T1, Cathepsin B; test: Inhibition of human liver cathepsin B pre-incubated for 24 hrs in assay buffer with DTT; procedure, shortened: as §1
Cathepsin B [3] = molecular target: T1, Cathepsin B; test: Inhibition of human liver cathepsin B pre-incubated for 2 hrs in buffer without DTT
Procedure, shortened: (§2)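 Compound held 2, 17 or 24 h in phosphate assay buffer pH 6.8 lacking DTT before testing. It was then run in the standard assay: 0.1 nM activated cathepsin B, 15 µM Z-Arg-Arg-AMC, 1 h at room temperature. Read-out was AMC fluorescence at 355/460 nm. IC50 came from a 16-point 2-fold dilution curve.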

Cathepsin B [4] = molecular target: T1, Cathepsin B; test: Inhibition of human liver cathepsin B pre-incubated for 17 hrs in buffer without DTT; procedure, shortened: as §2
Cathepsin B [5] = molecular target: T1, Cathepsin B; test: Inhibition of human liver cathepsin B
Procedure, shortened: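 Enzyme activated 15 min in assay buffer (100 mM Na/K phosphate pH 6.8, 1 mM EDTA, 2 mM DTT), then incubated 1 h at room temperature with 15 µM Z-Arg-Arg-AMC and compound. Compound given as 16 2-fold dilutions, 50 µM to 1.5 nM. AMC fluorescence read at ex 355/em 460 nm. Triplicate plates gave three independent IC50 values.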

Cathepsin B [6] = molecular target: T1, Cathepsin B; test: Inhibition of human liver cathepsin B pre-incubated for 2 hrs in assay buffer with DTT; procedure, shortened: as §1
Cathepsin B [7] = molecular target: T1, Cathepsin B; test: Inhibition of human liver cathepsin B pre-incubated for 24 hrs in buffer without DTT; procedure, shortened: as §2
Cathepsin B [8] = molecular target: T1, Cathepsin B; test: Inhibition of human liver cathepsin B pre-incubated for 2 hrs in non-buffer solution without DTT
Procedure, shortened: (§3)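 Compound held 2, 17 or 24 h in non-buffered solution without DTT before testing. It was then assayed against 0.1 nM activated cathepsin B with 15 µM Z-Arg-Arg-AMC for 1 h at room temperature. Read-out was AMC fluorescence at ex 355/em 460 nm. IC50 came from 16 2-fold dilutions.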

Cathepsin B [9] = molecular target: T1, Cathepsin B; test: Inhibition of human liver cathepsin B pre-incubated for 17 hrs in non-buffer solution without DTT; procedure, shortened: as §3
Cathepsin B [10] = molecular target: T1, Cathepsin B; test: Inhibition of human liver cathepsin B pre-incubated for 24 hrs in non-buffer solution without DTT; procedure, shortened: as §3
[11] = Stability of compound in presence of cathepsin B after 15 mins; assay type: ADME; details: read-out: Stability
Procedure, shortened: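 Stoichiometric incubation of ester (10 μM, 1 equiv) with activated cathepsin B (20 μM, 2 equiv) under standard assay conditions (100 mM sodium-potassium phosphate pH 6.8, 1 mM EDTA, 2 mM DTT); parallel run without enzyme. After 15 min, remaining parent and conversion to pyrazolone by-product measured by LC–MS, 6.5 min run.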

SMILES: Nc1cc(OC(=O)c2cccs2)nn1S(=O)(=O)c1ccccc1
- IC50 (Cathepsin B [1]): 45.4 µM
- IC50 (Cathepsin B [2]): > 50 µM
- IC50 (Cathepsin B [3]): 1.4 µM
- IC50 (Cathepsin B [4]): 0.7 µM
- IC50 (Cathepsin B [5]): 0.25 µM
- IC50 (Cathepsin B [6]): 9 µM
- IC50 (Cathepsin B [7]): 3.2 µM
- IC50 (Cathepsin B [8]): 1.7 µM
- IC50 (Cathepsin B [9]): 1.8 µM
- IC50 (Cathepsin B [10]): 5 µM
- remaining at 0.25 h [11]: 50%

SMILES: Cc1ccc(S(=O)(=O)n2nc(OC(=O)c3cccs3)cc2N)cc1
- IC50 (Cathepsin B [5]): 1.99 µM

SMILES: COc1ccc(S(=O)(=O)n2nc(OC(=O)c3cccs3)cc2N)cc1
- IC50 (Cathepsin B [5]): 0.69 µM

SMILES: Cc1ccc(S(=O)(=O)n2nc(OC(=O)c3ccco3)cc2N)cc1
- IC50 (Cathepsin B [5]): 1.75 µM

SMILES: Nc1cc(OC(=O)c2ccco2)nn1S(=O)(=O)c1ccc(F)cc1
- IC50 (Cathepsin B [5]): 1.26 µM

SMILES: Nc1cc(OC(=O)c2cccs2)nn1S(=O)(=O)c1ccc(F)cc1
- IC50 (Cathepsin B [5]): 0.44 µM
